10 compounds from ChEMBL document CHEMBL4732065 (Eur J Med Chem, 2021) can be followed below.

The first data set addresses T1, Cytochrome P450 1A2 (Homo sapiens, UniProt P05177).
T1 sequence (P05177 whole entry): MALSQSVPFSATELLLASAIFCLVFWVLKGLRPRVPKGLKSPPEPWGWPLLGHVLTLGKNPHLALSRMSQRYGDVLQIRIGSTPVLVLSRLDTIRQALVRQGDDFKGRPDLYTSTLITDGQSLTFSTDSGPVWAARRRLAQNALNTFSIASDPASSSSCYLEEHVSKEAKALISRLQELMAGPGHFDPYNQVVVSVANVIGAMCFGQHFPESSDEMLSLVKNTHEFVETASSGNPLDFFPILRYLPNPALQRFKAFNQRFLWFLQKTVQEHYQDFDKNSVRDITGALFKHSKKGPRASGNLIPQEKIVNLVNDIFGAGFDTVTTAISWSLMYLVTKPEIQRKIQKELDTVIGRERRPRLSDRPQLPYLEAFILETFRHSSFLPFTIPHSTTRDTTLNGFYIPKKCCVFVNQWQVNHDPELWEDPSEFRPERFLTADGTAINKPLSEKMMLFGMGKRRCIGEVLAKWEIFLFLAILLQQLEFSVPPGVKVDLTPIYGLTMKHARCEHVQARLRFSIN
Kind of data set: Inhibition of recombinant human CYP1A2 using 7-ethoxyresorufin as substrate after 50 mins in presence of NADP+ by EROD assay. The class given is ADME.
Details: not given
The method, boiled down:
(§1)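 Recombinant human CYP1 Supersomes co-expressing P450 reductase; 20 fmol CYP1B1, 10 fmol CYP1A1 or 60 fmol CYP1A2 per well. Incubated at 37 °C (1B1 35 min, 1A1 15 min, 1A2 50 min).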
Turning to `COc1ccc(OC)c2c1c(OC)cc1c(=O)cc(-c3ccc(N)cn3)oc12`, the IC50 was greater than 1000 nM.

Take `COc1ccc(OC)c2c1c(OC)cc1c(=O)cc(-c3cncc(C(=O)O)c3)oc12`: the IC50 is greater than 1000 nM.

For `COc1ccc(OC)c2c1c(OC)cc1c(=O)cc(-c3ccnc(O)c3)oc12`, the IC50 is greater than 1000 nM.

With `COc1ccc(OC)c2c1c(OC)cc1c(=O)cc(-c3ccc(F)cn3)oc12`, the IC50 was greater than 1000 nM.

`COc1ccc(OC)c2c1c(OC)cc1c(=O)cc(-c3cccs3)oc12`: the IC50 stood at 40.4 nM.

For `COc1ccc(OC)c2c1c(OC)cc1c(=O)cc(-c3ccco3)oc12`, the IC50 worked out at 67.2 nM.

As to `COc1ccc(OC)c2c1c(OC)cc1c(=O)cc(-c3ccc4[nH]ncc4c3)oc12`, the IC50 is greater than 1000 nM.

In the case of `COc1ccc(OC)c2c1c(OC)cc1c(=O)cc(-c3cncc(O)c3)oc12`, the IC50 is greater than 1000 nM.

For the compound `COc1ccc(OC)c2c1c(OC)cc1c(=O)cc(-c3ccc4cc[nH]c4c3)oc12`, the IC50 is greater than 1000 nM.

Another data set is filed under the species Homo sapiens. Kind of data set: Selectivity index, ratio of IC50 for recombinant human CYP1A1 to IC50 for recombinant human CYP1B1.
Details: not given
As to `COc1ccc(OC)c2c1c(OC)cc1c(=O)cc(-c3ccc(N)cn3)oc12`, the Ratio IC50 is 11.1.

On to `COc1ccc(OC)c2c1c(OC)cc1c(=O)cc(-c3cncc(C(=O)O)c3)oc12`, for which the Ratio IC50 is 2.9.

For `COc1ccc(OC)c2c1c(OC)cc1c(=O)cc(-c3ccnc(O)c3)oc12`, the Ratio IC50 was 3.8.

Take `COc1ccc(OC)c2c1c(OC)cc1c(=O)cc(-c3ccc(F)cn3)oc12`: the Ratio IC50 was 240.

Take `COc1ccc(OC)c2c1c(OC)cc1c(=O)cc(-c3cccs3)oc12`: the Ratio IC50 was determined as 0.9.

Take `COc1ccc(OC)c2c1c(OC)cc1c(=O)cc(-c3ccco3)oc12`: the Ratio IC50 turned out to be 11.5.

With `COc1ccc(OC)c2c1c(OC)cc1c(=O)cc(-c3ccc4[nH]ncc4c3)oc12`, the Ratio IC50 was 0.8.

On to `COc1ccc(OC)c2c1c(OC)cc1c(=O)cc(-c3cncc(O)c3)oc12`, for which the Ratio IC50 was 7.9.

As to `COc1ccc(OC)c2c1c(OC)cc1c(=O)cc(-c3ccc4cc[nH]c4c3)oc12`, the Ratio IC50 is 149.

A further data set has as its target T2, Cytochrome P450 1B1 (Homo sapiens, UniProt Q16678).
T2 sequence (Q16678 whole entry): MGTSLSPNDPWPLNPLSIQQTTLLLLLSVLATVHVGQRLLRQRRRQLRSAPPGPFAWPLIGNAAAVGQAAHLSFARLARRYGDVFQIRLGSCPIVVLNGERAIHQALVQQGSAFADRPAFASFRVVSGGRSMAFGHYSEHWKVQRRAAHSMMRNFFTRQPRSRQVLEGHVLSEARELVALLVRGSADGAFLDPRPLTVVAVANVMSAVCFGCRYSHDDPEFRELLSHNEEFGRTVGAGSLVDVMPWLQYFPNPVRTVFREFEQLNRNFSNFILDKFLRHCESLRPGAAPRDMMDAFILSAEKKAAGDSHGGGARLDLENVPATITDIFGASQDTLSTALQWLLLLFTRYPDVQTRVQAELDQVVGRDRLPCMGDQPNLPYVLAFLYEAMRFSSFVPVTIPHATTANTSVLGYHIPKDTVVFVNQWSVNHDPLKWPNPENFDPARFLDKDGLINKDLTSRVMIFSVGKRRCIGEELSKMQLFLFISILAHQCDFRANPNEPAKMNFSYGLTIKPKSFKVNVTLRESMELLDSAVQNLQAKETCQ
The experiment in a line: Inhibition of recombinant human CYP1B1 using 7-ethoxyresorufin as substrate after 35 mins in presence of NADP+ by EROD assay.
Details: not given
The gist of the method: as §1
`COc1ccc(OC)c2c1c(OC)cc1c(=O)cc(-c3ccc(N)cn3)oc12`: the IC50 stood at 6 nM.

On to `COc1ccc(OC)c2c1c(OC)cc1c(=O)cc(-c3cncc(C(=O)O)c3)oc12`, for which the IC50 is 30.1 nM.

On to `COc1ccc(OC)c2c1c(OC)cc1c(=O)cc(-c3ccnc(O)c3)oc12`, for which the IC50 turned out to be 61.5 nM.

Regarding `COc1ccc(OC)c2c1c(OC)cc1c(=O)cc(-c3ccc(F)cn3)oc12`, the IC50 is 0.07 nM.

Turning to `COc1ccc(OC)c2c1c(OC)cc1c(=O)cc(-c3cccs3)oc12`, the IC50 stood at 4.8 nM.

On to `COc1ccc(OC)c2c1c(OC)cc1c(=O)cc(-c3ccco3)oc12`, for which the IC50 worked out at 1.2 nM.

Consider `COc1ccc(OC)c2c1c(OC)cc1c(=O)cc(-c3ccc4[nH]ncc4c3)oc12`, for which the IC50 is 2 nM.

With `COc1ccc(OC)c2c1c(OC)cc1c(=O)cc(-c3cncc(O)c3)oc12`, the IC50 stood at 10.3 nM.

Turning to `COc1ccc(OC)c2c1c(OC)cc1c(=O)cc(-c3ccc4cc[nH]c4c3)oc12`, the 50% inhibitory concentration (IC50) turned out to be 0.95 nM.

System in the next data set: not listed separately
Kind of data set: Water solubility of compound by HPLC analysis. The class given is physicochemical.
Details: not given
The gist of the method:
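Compound stocks at 5 mg/mL in DCM/MeOH were diluted in MeOH to 125–2000 µg/mL (500–5000 µg/mL for the salt form) and run on C18 HPLC with detection at 360 nm for calibration. A 10 µL injection of supersaturated aqueous solution, diluted if needed, was then analysed. Solubility was calculated from the linear regression.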
Compound `O=c1cc(-c2ccccc2)oc2c1ccc1ccccc12` [ALPHA-NAPHTHOFLAVONE] returned a solubility of less than 5 µg/mL.

`COc1ccc(OC)c2c1c(OC)cc1c(=O)cc(-c3ccc(F)cn3)oc12` gave a solubility of less than 5 µg/mL.

In another data set the target is T2, Cytochrome P450 1B1. Kind of data set: Potency index, ratio of IC50 of ANF to IC50 of compound for inhibition of human recombinant CYP1B1. The note with it: read-out: Ratio IC50.
With `COc1ccc(OC)c2c1c(OC)cc1c(=O)cc(-c3ccc(F)cn3)oc12`, the selectivity ratio was determined as 84.

Another data set is filed under the species Homo sapiens. The experiment in a line: Selectivity index, ratio of IC50 for recombinant human CYP1A2 to IC50 for recombinant human CYP1B1.
Details: not given
On to `COc1ccc(OC)c2c1c(OC)cc1c(=O)cc(-c3ccc(N)cn3)oc12`, for which the Ratio IC50 was greater than 167.

In the case of `COc1ccc(OC)c2c1c(OC)cc1c(=O)cc(-c3cncc(C(=O)O)c3)oc12`, the Ratio IC50 is greater than 33.2.

Take `COc1ccc(OC)c2c1c(OC)cc1c(=O)cc(-c3ccnc(O)c3)oc12`: the Ratio IC50 was greater than 16.3.

With `COc1ccc(OC)c2c1c(OC)cc1c(=O)cc(-c3ccc(F)cn3)oc12`, the Ratio IC50 is greater than 14300.

As for `COc1ccc(OC)c2c1c(OC)cc1c(=O)cc(-c3cccs3)oc12`, the Ratio IC50 is 8.4.

In the case of `COc1ccc(OC)c2c1c(OC)cc1c(=O)cc(-c3ccco3)oc12`, the Ratio IC50 was 56.

Turning to `COc1ccc(OC)c2c1c(OC)cc1c(=O)cc(-c3ccc4[nH]ncc4c3)oc12`, the Ratio IC50 is greater than 500.

In the case of `COc1ccc(OC)c2c1c(OC)cc1c(=O)cc(-c3cncc(O)c3)oc12`, the Ratio IC50 is greater than 97.1.

Take `COc1ccc(OC)c2c1c(OC)cc1c(=O)cc(-c3ccc4cc[nH]c4c3)oc12`: the Ratio IC50 is greater than 1050.

Another data set addresses T3, Cytochrome P450 1A1 (Homo sapiens, UniProt P04798).
T3 sequence (P04798 whole entry): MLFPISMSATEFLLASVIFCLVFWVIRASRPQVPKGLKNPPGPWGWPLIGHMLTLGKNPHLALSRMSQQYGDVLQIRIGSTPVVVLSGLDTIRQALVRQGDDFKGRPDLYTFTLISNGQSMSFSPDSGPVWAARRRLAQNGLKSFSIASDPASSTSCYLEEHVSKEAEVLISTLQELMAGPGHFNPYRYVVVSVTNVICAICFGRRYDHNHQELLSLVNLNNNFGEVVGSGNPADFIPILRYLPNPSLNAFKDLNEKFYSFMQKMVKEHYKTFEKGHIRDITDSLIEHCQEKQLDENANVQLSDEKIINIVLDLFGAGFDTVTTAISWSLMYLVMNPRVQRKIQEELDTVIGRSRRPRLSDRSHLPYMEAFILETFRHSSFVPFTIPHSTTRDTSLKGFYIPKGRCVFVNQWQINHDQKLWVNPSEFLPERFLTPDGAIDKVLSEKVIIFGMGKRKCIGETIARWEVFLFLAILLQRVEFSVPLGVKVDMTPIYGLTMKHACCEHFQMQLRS
Kind of data set: Inhibition of recombinant human CYP1A1 using 7-ethoxyresorufin as substrate after 15 mins in presence of NADP+ by EROD assay. Format: ADME.
Details: not given
The gist of the method: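 Recombinant human CYP1 Supersomes co-expressing P450 reductase; 20 fmol CYP1B1, 10 fmol CYP1A1 or 60 fmol CYP1A2 per well. Incubated at 37 °C (1B1 35 min, 1A1 15 min, 1A2 50 min). Stopped with cold methanol; fluorescence read at 544/590 nm; triplicates.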
Consider `COc1ccc(OC)c2c1c(OC)cc1c(=O)cc(-c3ccc(N)cn3)oc12`, for which the IC50 amounted to 66.6 nM.

Turning to `COc1ccc(OC)c2c1c(OC)cc1c(=O)cc(-c3cncc(C(=O)O)c3)oc12`, the IC50 came out at 85.8 nM.

Take `COc1ccc(OC)c2c1c(OC)cc1c(=O)cc(-c3ccnc(O)c3)oc12`: the IC50 was found to be 232 nM.

`COc1ccc(OC)c2c1c(OC)cc1c(=O)cc(-c3ccc(F)cn3)oc12`: the IC50 is 16.8 nM.

In the case of `COc1ccc(OC)c2c1c(OC)cc1c(=O)cc(-c3cccs3)oc12`, the IC50 turned out to be 4.4 nM.

In the case of `COc1ccc(OC)c2c1c(OC)cc1c(=O)cc(-c3ccco3)oc12`, the IC50 was determined as 13.8 nM.

With `COc1ccc(OC)c2c1c(OC)cc1c(=O)cc(-c3ccc4[nH]ncc4c3)oc12`, the IC50 stood at 1.6 nM.

`COc1ccc(OC)c2c1c(OC)cc1c(=O)cc(-c3cncc(O)c3)oc12`: the IC50 was 80.9 nM.

In the case of `COc1ccc(OC)c2c1c(OC)cc1c(=O)cc(-c3ccc4cc[nH]c4c3)oc12`, the IC50 stood at 142 nM.

A word on the IC50: it is the midpoint of a concentration-inhibition curve. One may read the solubility as the dissolved amount per volume that the medium holds. Read a low solubility as a poorly soluble substance.
